Assay results taken from ChEMBL document CHEMBL3763118, “Trioxolane-Mediated Delivery of Mefloquine Limits Brain Exposure in a Mouse Model of Malaria” (ACS Med Chem Lett, 2015).
Activity calls are given as the source filed them. No cut-off for these calls is given here.

Columns and labels:
[1] = test system: Plasmodium falciparum; assay: Antiplasmodium activity against Plasmodium falciparum W2 by flow cytometry; assay type: functional, organism-based
How it was run: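 Activity against P. falciparum, reported as EC50, the mean of three or six separate determinations.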

[2] = Ratio of drug level in human blood to plasma; assay type: ADME, cell-free; conditions: whole blood and plasma
[3] = test system: Plasmodium berghei; assay: Antimalarial activity against Plasmodium berghei infected in Swiss-Webster mouse assessed as mouse survival at 9.5 mg/kg qd for 4 days administered via oral gavage; assay type: functional, organism-based
How it was run: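 Female Swiss-Webster mice (n = 5 per arm) were inoculated with 10^6 P. berghei parasites. Oral gavage once daily for 4 days, starting on the day of inoculation; doses were equimolar across compounds. Parasitemia, morbidity and survival were followed daily for 28 days, with euthanasia as the protocol required.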

[4] = Stability in human plasma after 120 mins by LC/MS analysis; assay type: ADME, cell-free; conditions: read-out: Stability
How it was run: (§1)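 Compounds were incubated at 37 °C in human plasma or whole blood for 240 min (120 min in some plasma cases). The value is the percent of parent remaining.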

[5] = test system: Plasmodium chabaudi; assay: Antimalarial activity against Plasmodium chabaudi infected in Balb/c mouse assessed as parastemia at 16.5 mg/kg, ip measured 7 day postinoculation (reference value: 34 +/- 2.3 %); assay type: functional
How it was run: (§2)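 Mice infected with P. chabaudi received one i.p. dose on day 4 postinoculation. Parasitemia (%) was measured on days 4, 7 and 13 postinoculation and reported as mean ± SEM. Animals in poor health were sacrificed on day 8 as the protocol required.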

[6] = AUC (infinity) in Balb/c mouse at 50 mg/kg, ip by LC-MS/MS analysis; assay type: ADME, organism-based; set-up: dose 50 mg/kg, time infinity, route intraperitoneal; conditions: in vivo
How it was run: (§3)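 Noncompartmental plasma PK after one i.p. dose of 50 mg/kg in uninfected mice and in P. chabaudi-infected mice. Parameters are terminal t1/2, tmax, Cmax, AUCinf, CL/F, Vz/F, MRTlast and MRTinf. F is the fraction of drug reaching systemic exposure after the i.p. dose.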

[7] = Terminal half life in Balb/c mouse at 50 mg/kg, ip by LC-MS/MS analysis; assay type: ADME, organism-based; conditions: in vivo, read-out: beta t1/2 (converted); how it was run: as §3
[8] = test system: Plasma; assay: Prodrug activation in Plasmodium chabaudi infected Balb/c mouse plasma assessed as mefloquine level at 50 mg/kg, ip at 24 hrs by LC-MS/MS analysis; assay type: organism-based; conditions: in vivo
How it was run: (§4)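 Infected mice (P. chabaudi) each got one i.p. dose of 50 mg/kg of the trioxolane conjugate. Blood and brain were collected over 24 h. Plasma and brain were analysed for intact conjugate and for released mefloquine.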

[9] = AUC (infinity) in Plasmodium chabaudi infected Balb/c mouse at 50 mg/kg, ip by LC-MS/MS analysis; assay type: ADME, organism-based; set-up: dose 50 mg/kg, route intraperitoneal, time infinity; conditions: in vivo; how it was run: as §3
[10] = test system: Plasmodium chabaudi; assay: Antimalarial activity against Plasmodium chabaudi infected in Balb/c mouse assessed as parastemia at 50 mg/kg, ip measured 7 day postinoculation (reference value: 34 +/- 2.3 %); assay type: functional; how it was run: as §2
[11] = Cmax in Plasmodium chabaudi infected Balb/c mouse at 50 mg/kg, ip by LC-MS/MS analysis; assay type: ADME, organism-based; set-up: dose 50 mg/kg, route intraperitoneal; conditions: in vivo; how it was run: as §3
[12] = Tmax in Plasmodium chabaudi infected Balb/c mouse at 50 mg/kg, ip by LC-MS/MS analysis; assay type: ADME, organism-based; conditions: in vivo; how it was run: as §3
[13] = test system: Plasmodium chabaudi; assay: Antimalarial activity against Plasmodium chabaudi infected in Balb/c mouse assessed as parastemia at 16.5 mg/kg, ip measured 13 day postinoculation; assay type: functional; how it was run: as §2
[14] = Stability in human blood after 240 mins by LC/MS analysis; assay type: ADME; conditions: whole blood, read-out: Stability; how it was run: as §1
[15] = test system: Plasmodium chabaudi; assay: Antimalarial activity against Plasmodium chabaudi infected in Balb/c mouse assessed as parastemia at 50 mg/kg, ip measured 13 day postinoculation; assay type: functional; how it was run: as §2
[16] = Apparent volume of distribution during terminal phase in Balb/c mouse at 50 mg/kg, ip by LC-MS/MS analysis; assay type: ADME, organism-based; conditions: in vivo, read-out: Vz/F; how it was run: as §3
[17] = Apparent oral clearance in Plasmodium chabaudi infected Balb/c mouse at 50 mg/kg, ip by LC-MS/MS analysis; assay type: ADME, organism-based; conditions: in vivo; how it was run: as §3
[18] = test system: Brain; assay: Prodrug activation in Plasmodium chabaudi infected Balb/c mouse brain assessed as mefloquine level at 50 mg/kg, ip at 24 hrs by LC-MS/MS analysis; assay type: organism-based; conditions: in vivo; how it was run: as §4
[19] = Tmax in Plasmodium chabaudi infected Balb/c mouse plasma at 50 mg/kg, ip by LC-MS/MS analysis; assay type: ADME, organism-based; how it was run: as §4
[20] = Apparent volume of distribution during terminal phase in Plasmodium chabaudi infected Balb/c mouse at 50 mg/kg, ip by LC-MS/MS analysis; assay type: ADME, organism-based; conditions: in vivo, read-out: Vz/F; how it was run: as §3
[21] = Stability in human plasma after 240 mins by LC/MS analysis; assay type: ADME, cell-free; conditions: read-out: Stability; how it was run: as §1
[22] = Mean residence time (infinity) in Balb/c mouse at 50 mg/kg, ip by LC-MS/MS analysis; assay type: ADME, organism-based; conditions: in vivo; how it was run: as §3
[23] = Tmax in Balb/c mouse at 50 mg/kg, ip by LC-MS/MS analysis; assay type: ADME, organism-based; conditions: in vivo; how it was run: as §3
[24] = Mean residence time (last) in Plasmodium chabaudi infected Balb/c mouse at 50 mg/kg, ip by LC-MS/MS analysis; assay type: ADME, organism-based; conditions: in vivo; how it was run: as §3
[25] = Terminal half life in Plasmodium chabaudi infected Balb/c mouse at 50 mg/kg, ip by LC-MS/MS analysis; assay type: ADME, organism-based; conditions: in vivo, read-out: beta t1/2 (converted); how it was run: as §3
[26] = test system: Plasma; assay: Prodrug activation in Plasmodium chabaudi infected Balb/c mouse plasma assessed as mefloquine level at 50 mg/kg, ip at 30 mins by LC-MS/MS analysis; assay type: organism-based; conditions: in vivo, 0.5 h; how it was run: as §4
[27] = test system: Plasmodium chabaudi; assay: Antimalarial activity against Plasmodium chabaudi infected in Balb/c mouse assessed as parastemia at 50 mg/kg, ip measured 4 day postinoculation (reference value: 4.6 +/- 0.5 %); assay type: functional; how it was run: as §2
[28] = test system: Plasmodium chabaudi; assay: Antimalarial activity against Plasmodium chabaudi infected in Balb/c mouse assessed as parastemia at 8 mg/kg, ip measured 7 day postinoculation (reference value: 34 +/- 2.3 %); assay type: functional; how it was run: as §2
[29] = test system: Plasmodium chabaudi; assay: Antimalarial activity against Plasmodium chabaudi infected in Balb/c mouse assessed as parastemia at 16.5 mg/kg, ip measured 4 day postinoculation (reference value: 4.6 +/- 0.5 %); assay type: functional; how it was run: as §2
[30] = Apparent oral clearance in Balb/c mouse at 50 mg/kg, ip by LC-MS/MS analysis; assay type: ADME, organism-based; conditions: in vivo; how it was run: as §3
[31] = Mean residence time (infinity) in Plasmodium chabaudi infected Balb/c mouse at 50 mg/kg, ip by LC-MS/MS analysis; assay type: ADME, organism-based; conditions: in vivo; how it was run: as §3
[32] = Mean residence time (last) in Balb/c mouse at 50 mg/kg, ip by LC-MS/MS analysis; assay type: ADME, organism-based; conditions: in vivo; how it was run: as §3
[33] = test system: Plasmodium chabaudi; assay: Antimalarial activity against Plasmodium chabaudi infected in Balb/c mouse assessed as parastemia at 8 mg/kg, ip measured 4 day postinoculation (reference value: 4.6 +/- 0.5 %); assay type: functional; how it was run: as §2
[34] = Cmax in Balb/c mouse at 50 mg/kg, ip by LC-MS/MS analysis; assay type: ADME, organism-based; set-up: dose 50 mg/kg, route intraperitoneal; conditions: in vivo; how it was run: as §3
[35] = Tmax in Plasmodium chabaudi infected Balb/c mouse plasma at 10 mg/kg, ip by LC-MS/MS analysis; assay type: ADME, organism-based
How it was run: (§5)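 P. chabaudi-infected mice given a single 10 mg/kg i.p. dose. Blood and brain were sampled over 24 h and analysed for drug concentrations. Plasma concentration–time course used; brain levels reported at three time points.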

[36] = test system: Plasmodium chabaudi; assay: Antimalarial activity against Plasmodium chabaudi infected in Balb/c mouse assessed as parastemia at 10 mg/kg, ip administered as single dose measured 7 day postinoculation (reference value: 34 +/- 2.3 %); assay type: functional
[37] = Drug level in Plasmodium chabaudi infected Balb/c mouse brain at 10 mg/kg, ip at 24 hrs by LC-MS/MS analysis; assay type: ADME, organism-based; conditions: read-out: Drug uptake; how it was run: as §5
[38] = test system: Plasmodium chabaudi; assay: Antimalarial activity against Plasmodium chabaudi infected in Balb/c mouse assessed as parastemia at 10 mg/kg, ip measured 13 day postinoculation; assay type: functional
[39] = test system: Plasmodium berghei; assay: Antimalarial activity against Plasmodium berghei infected in Swiss-Webster mouse assessed as decrease in parasitemia at 10 mg/kg qd for 4 days administered via oral gavage; assay type: functional, organism-based
How it was run: (§6)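 Female Swiss-Webster mice (n = 5 per arm) inoculated with 10^6 P. berghei parasites. Compound or vehicle given by oral gavage once daily for 4 days, starting on the day of inoculation. Parasitemia, morbidity and mortality recorded daily over 28 days; mice euthanized as required by study protocol.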

[40] = test system: Plasmodium berghei; assay: Antimalarial activity against Plasmodium berghei infected in Swiss-Webster mouse assessed as mouse survival upto day 28 at 10 mg/kg qd for 4 days administered via oral gavage; assay type: functional, organism-based; how it was run: as §6
[41] = test system: Plasmodium chabaudi; assay: Antimalarial activity against Plasmodium chabaudi infected in Balb/c mouse assessed as parastemia at 10 mg/kg, ip administered as single dose measured 4 day postinoculation (reference value: 4.6 +/- 0.5 %); assay type: functional

## C[C@@H]1CC[C@H]2[C@@H](C)C(=O)O[C@@H]3O[C@@]4(C)CC[C@@H]1[C@]32OO4 [ARTEMISININ]
[1]
  EC50: 9.3 nM

## CC(C)(N)CNC(=O)C[C@H]1CC[C@]2(CC1)OOC1(O2)C2CC3CC(C2)CC1C3 (some centres undefined)
[2]
  blood plasma ratio: 1.5
[1]
  EC50: 2.5 nM

## CC(C)(N)CNC(=O)O[C@H]1CCC[C@@]2(C1)OOC1(O2)C2CC3CC(C2)CC1C3 (some centres undefined)
[3]
  Activity: Active
[1]
  EC50: 2.7 nM
[4]
  remaining at 2 h: 97%

## O=C(O[C@H]1CCC[C@@]2(C1)OOC1(O2)C2CC3CC(C2)CC1C3)N1CCCC[C@@H]1[C@@H](O)c1cc(C(F)(F)F)nc2c(C(F)(F)F)cccc12 (some centres undefined)
[5]
  Activity: 0.7%
[6]
  AUC(0-inf): 34100 ng·h/mL
[7]
  half-life: 8.41 h
[8]
  Drug metabolism: metabolite_detected
[9]
  AUC(0-inf): 13600 ng·h/mL
[2]
  blood plasma ratio: 0.7
[10]
  Activity: 0%
[1]
  EC50: 3 nM
[11]
  Cmax: 1570 ng/mL
[12]
  Tmax: 2 h
[13]
  Activity: 0.65%
[14]
  remaining at 4 h: 85%
[15]
  Activity: 0%
[16]
  Vd/F: 17.8 L/kg
[17]
  CL/F: 61.2 mL/min/kg
[18]
  Drug metabolism: 250 ng/mL
[19]
  Tmax: 0.5 h
[20]
  Vd/F: 45.5 L/kg
[21]
  remaining at 4 h: 94%
[22]
  MRT inf: 11 h
[23]
  Tmax: 1 h
[24]
  MRT last: 6.43 h
[25]
  half-life: 8.6 h
[26]
  Drug metabolism: metabolite_notdetected
[27]
  Activity: 5.4%
[28]
  Activity: 33%
[29]
  Activity: 4.5%
[30]
  CL/F: 24.5 mL/min/kg
[31]
  MRT inf: 10.6 h
[32]
  MRT last: 6.93 h
[33]
  Activity: 4.8%
[34]
  Cmax: 3620 ng/mL

## O[C@@H](c1cc(C(F)(F)F)nc2c(C(F)(F)F)cccc12)[C@H]1CCCCN1 (racemic) [(S,R)-MEFLOQUINE]
[35]
  Tmax: 5 min
[36]
  Activity: 0.02%
[37]
  concentration at 24 h: 1400 ng/mL
[2]
  blood plasma ratio: 1.6
[1]
  EC50: 2.5 nM
[14]
  remaining at 4 h: 95%
[38]
  Activity: 0%
[39]
  inhibition: Active
[40]
  Activity: Active
[21]
  remaining at 4 h: 97%
[41]
  Activity: 4.8%
